Assays:
[1] = tested on: Human immunodeficiency virus 1; test: Antiviral activity against HIV1 NL4-3 infected in human MT4 cells assessed as inhibition of viral replication after 4 days by p24 antigen based ELISA assay; assay type: functional, organism-based; details: Human immunodeficiency virus 1, NL4-3, MT4, 96 h
MT4 = test: Cytotoxicity against human MT4 cells after 4 days; assay type: cell-based; details: MT4, 96 h
Procedure, shortened: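 Mock-infected MT-4 cells were used. IC50 is the concentration giving 50% inhibition of cell growth. Values are averages of at least two separate experiments.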

[2] = Therapeutic index, ratio of IC50 for human MT4 cells to EC50 for HIV1 NL4-3; assay type: cell-based; details: read-out: TI
Procedure, shortened: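 TI was calculated as IC50 (growth inhibition of mock-infected MT-4 cells) divided by EC50 (inhibition of HIV-1 NL4-3 replication in MT-4 cells). Both inputs are averages of at least two separate experiments.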

SMILES: C=C(C)[C@@H]1CC[C@]2(COC(=O)CCC(=O)OC[C@H]3O[C@@H](n4cc(C)c(=O)[nH]c4=O)C[C@@H]3N=[N+]=[N-])CC[C@]3(C)[C@H](CC[C@@H]4[C@@]5(C)CC[C@H](OC(=O)CC(C)(C)C(=O)O)C(C)(C)[C@@H]5CC[C@]43C)[C@@H]12
- EC50 [1]: 45 nM
- IC50 (MT4): 7100 nM
- selectivity ratio [2]: 158

SMILES: C=C(C)[C@@H]1CC[C@]2(COC(=O)CCCC(=O)OC[C@H]3O[C@@H](n4cc(C)c(=O)[nH]c4=O)C[C@@H]3N=[N+]=[N-])CC[C@]3(C)[C@H](CC[C@@H]4[C@@]5(C)CC[C@H](OC(=O)CC(C)(C)C(=O)O)C(C)(C)[C@@H]5CC[C@]43C)[C@@H]12
- EC50 [1]: 60 nM
- IC50 (MT4): 8700 nM
- selectivity ratio [2]: 145

SMILES: C=C(C)[C@@H]1CC[C@]2(COC(=O)CC(C)(C)C(=O)OC[C@H]3O[C@@H](n4cc(C)c(=O)[nH]c4=O)C[C@@H]3N=[N+]=[N-])CC[C@]3(C)[C@H](CC[C@@H]4[C@@]5(C)CC[C@H](OC(=O)CC(C)(C)C(=O)O)C(C)(C)[C@@H]5CC[C@]43C)[C@@H]12
- EC50 [1]: 98 nM
- IC50 (MT4): 7000 nM
- selectivity ratio [2]: 71

SMILES: C=C(C)[C@@H]1CC[C@]2(COC(=O)C(C)(C)CC(=O)OC[C@H]3O[C@@H](n4cc(C)c(=O)[nH]c4=O)C[C@@H]3N=[N+]=[N-])CC[C@]3(C)[C@H](CC[C@@H]4[C@@]5(C)CC[C@H](OC(=O)CC(C)(C)C(=O)O)C(C)(C)[C@@H]5CC[C@]43C)[C@@H]12
- EC50 [1]: 40 nM
- IC50 (MT4): 5400 nM
- selectivity ratio [2]: 135

SMILES: C=C(C)[C@@H]1CC[C@]2(COC(=O)CC(C)(C)CC(=O)OC[C@H]3O[C@@H](n4cc(C)c(=O)[nH]c4=O)C[C@@H]3N=[N+]=[N-])CC[C@]3(C)[C@H](CC[C@@H]4[C@@]5(C)CC[C@H](OC(=O)CC(C)(C)C(=O)O)C(C)(C)[C@@H]5CC[C@]43C)[C@@H]12
- EC50 [1]: 63 nM
- IC50 (MT4): 8100 nM
- selectivity ratio [2]: 129

SMILES: C=C(C)[C@@H]1CC[C@]2(COC(=O)CC(C)(C)CC(=O)OC[C@H]3O[C@@H](n4cc(C)c(=O)[nH]c4=O)C[C@@H]3N=[N+]=[N-])CC[C@]3(C)[C@H](CC[C@@H]4[C@@]5(C)CC[C@H](OC(=O)CC(C)(C)CC(=O)O)C(C)(C)[C@@H]5CC[C@]43C)[C@@H]12
- EC50 [1]: 180 nM
- IC50 (MT4): 7700 nM
- selectivity ratio [2]: 43

SMILES: Cc1cn([C@H]2C[C@H](N=[N+]=[N-])[C@@H](COC(=O)C(C)(C)CC(=O)OC[C@]34CC[C@@H](C(C)C)[C@@H]3[C@H]3CC[C@@H]5[C@@]6(C)CC[C@H](OC(=O)CC(C)(C)C(=O)O)C(C)(C)[C@@H]6CC[C@@]5(C)[C@]3(C)CC4)O2)c(=O)[nH]c1=O
- EC50 [1]: 87 nM
- IC50 (MT4): 9000 nM
- selectivity ratio [2]: 103

SMILES: Cc1cn([C@H]2C[C@H](N=[N+]=[N-])[C@@H](COC(=O)CC(C)(C)C(=O)OC[C@]34CC[C@@H](C(C)C)[C@@H]3[C@H]3CC[C@@H]5[C@@]6(C)CC[C@H](OC(=O)CC(C)(C)C(=O)O)C(C)(C)[C@@H]6CC[C@@]5(C)[C@]3(C)CC4)O2)c(=O)[nH]c1=O
- EC50 [1]: 56 nM
- IC50 (MT4): 7700 nM
- selectivity ratio [2]: 138

SMILES: Cc1cn([C@H]2C[C@H](N=[N+]=[N-])[C@@H](COC(=O)CC(C)(C)CC(=O)OC[C@]34CC[C@@H](C(C)C)[C@@H]3[C@H]3CC[C@@H]5[C@@]6(C)CC[C@H](OC(=O)CC(C)(C)C(=O)O)C(C)(C)[C@@H]6CC[C@@]5(C)[C@]3(C)CC4)O2)c(=O)[nH]c1=O
- EC50 [1]: 290 nM
- IC50 (MT4): 9000 nM
- selectivity ratio [2]: 31

SMILES: Cc1cn([C@H]2C[C@H](N=[N+]=[N-])[C@@H](COC(=O)CC(C)(C)C(=O)OC[C@]34CC[C@@H](C(C)C)[C@@H]3[C@H]3CC[C@@H]5[C@@]6(C)CC[C@H](OC(=O)CCCC(=O)O)C(C)(C)[C@@H]6CC[C@@]5(C)[C@]3(C)CC4)O2)c(=O)[nH]c1=O
- EC50 [1]: 73 nM
- IC50 (MT4): 8000 nM
- selectivity ratio [2]: 110

SMILES: Cc1cn([C@H]2C[C@H](N=[N+]=[N-])[C@@H](COC(=O)C(C)(C)CC(=O)OC[C@]34CC[C@@H](C(C)C)[C@@H]3[C@H]3CC[C@@H]5[C@@]6(C)CC[C@H](OC(=O)CCCC(=O)O)C(C)(C)[C@@H]6CC[C@@]5(C)[C@]3(C)CC4)O2)c(=O)[nH]c1=O
- EC50 [1]: 260 nM
- IC50 (MT4): 7200 nM
- selectivity ratio [2]: 28

SMILES: Cc1cn([C@H]2C[C@H](N=[N+]=[N-])C(COC(=O)CCCC(=O)OC[C@]34CC[C@@H](C(C)C)[C@@H]3[C@H]3CC[C@@H]5[C@@]6(C)CC[C@H](OC(=O)CCCC(=O)O)C(C)(C)[C@@H]6CC[C@@]5(C)[C@]3(C)CC4)O2)c(=O)[nH]c1=O (some centres not stated)
- EC50 [1]: 93 nM
- IC50 (MT4): 9000 nM
- selectivity ratio [2]: 97

SMILES: Cc1cn([C@H]2C[C@H](N=[N+]=[N-])C(COC(=O)CC(C)(C)CC(=O)OC[C@]34CC[C@@H](C(C)C)[C@@H]3[C@H]3CC[C@@H]5[C@@]6(C)CC[C@H](OC(=O)CCCC(=O)O)C(C)(C)[C@@H]6CC[C@@]5(C)[C@]3(C)CC4)O2)c(=O)[nH]c1=O (some centres not stated)
- EC50 [1]: 1210 nM
- IC50 (MT4): 8500 nM
- selectivity ratio [2]: 7

SMILES: Cc1cn([C@H]2C[C@H](N=[N+]=[N-])C(COC(=O)CC(C)(C)CC(=O)OC[C@]34CC[C@@H](C(C)C)[C@@H]3[C@H]3CC[C@@H]5[C@@]6(C)CC[C@H](OC(=O)CC(C)(C)CC(=O)O)C(C)(C)[C@@H]6CC[C@@]5(C)[C@]3(C)CC4)O2)c(=O)[nH]c1=O (some centres not stated)
- EC50 [1]: 360 nM
- IC50 (MT4): 9800 nM
- selectivity ratio [2]: 27

SMILES: C=C(C)[C@@H]1CC[C@]2(COC(=O)CCC(=O)O)CC[C@]3(C)[C@H](CC[C@@H]4[C@@]5(C)CC[C@H](OC(=O)CC(C)(C)C(=O)O)C(C)(C)[C@@H]5CC[C@]43C)[C@@H]12
- EC50 [1]: 180 nM
- IC50 (MT4): 11300 nM
- selectivity ratio [2]: 63

SMILES: C=C(C)[C@@H]1CC[C@]2(COC(=O)CCCC(=O)O)CC[C@]3(C)[C@H](CC[C@@H]4[C@@]5(C)CC[C@H](OC(=O)CC(C)(C)C(=O)O)C(C)(C)[C@@H]5CC[C@]43C)[C@@H]12
- EC50 [1]: 310 nM
- IC50 (MT4): > 46600 nM
- selectivity ratio [2]: > 47

SMILES: C=C(C)[C@@H]1CC[C@]2(C(=O)O)CC[C@]3(C)[C@H](CC[C@@H]4[C@@]5(C)CC[C@H](OC(=O)CC(C)(C)C(=O)O)C(C)(C)[C@@H]5CC[C@]43C)[C@@H]12 [BEVIRIMAT]
- EC50 [1]: 96 nM
- IC50 (MT4): > 5000 nM
- selectivity ratio [2]: > 52

SMILES: Cc1cn([C@H]2C[C@H](N=[N+]=[N-])[C@@H](CO)O2)c(=O)[nH]c1=O [ZIDOVUDINE]
- IC50 (MT4): > 37400 nM

— ChEMBL document CHEMBL1221275 (Bioorg Med Chem, 2010)
